Test results as given in ChEMBL document CHEMBL4251543, “Identification of potent tricyclic prodrug S1P1 receptor modulators” (Medchemcomm, 2017).

Assays:
Rattus norvegicus [1] = experiment: Immunosuppressive activity in Lewis rat assessed as reduction in blood lymphocytes count at 2 mg/kg, po after 24 hrs relative to control; assay type: functional; set-up: scale not given: the % may be the effect or the level left
Summary of the method: (§1)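 Oral dosing in Lewis rats, with PEG300 as vehicle, given as solution or suspension adjusted for free test article if salt forms are used. Blood sampled at several time points. Lymphocytes counted on a hematology analyzer. Result is the reduction in circulating lymphocyte percentage versus the vehicle group at each time, averaged per group (n = 2).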

[2] = Prodrug conversion in Lewis rat blood assessed as formation phosphate metabolite at 2 mg/kg, po after 48 hrs; assay type: ADME, organism-based; details: in vivo
[3] = Prodrug conversion in Lewis rat blood assessed as parent compound levels at 2 mg/kg, po after 24 hrs; assay type: ADME, organism-based; details: in vivo, read-out: Drug metabolism
[4] = Prodrug conversion in Lewis rat blood assessed as parent compound levels at 2 mg/kg, po after 48 hrs; assay type: ADME, organism-based; details: in vivo, read-out: Drug metabolism
Rattus norvegicus [5] = experiment: Immunosuppressive activity in Lewis rat assessed as reduction in blood lymphocytes count at 2 mg/kg, po after 4 hrs relative to control; assay type: functional; set-up: scale not given: the % may be the effect or the level left; summary of the method: as §1
[6] = Prodrug conversion in Lewis rat blood assessed as formation phosphate metabolite at 2 mg/kg, po after 4 hrs; assay type: ADME, organism-based; details: in vivo
[7] = Prodrug conversion in Lewis rat blood assessed as parent compound levels at 2 mg/kg, po after 4 hrs; assay type: ADME, organism-based; details: in vivo, read-out: Drug metabolism
[8] = Half life in Lewis rat at 2 mg/kg, po after 72 hrs; assay type: ADME, organism-based; details: in vivo
Rattus norvegicus [9] = experiment: Immunosuppressive activity in Lewis rat assessed as reduction in blood lymphocytes count at 2 mg/kg, po after 48 hrs relative to control; assay type: functional; set-up: scale not given: the % may be the effect or the level left; summary of the method: as §1
[10] = Prodrug conversion in Lewis rat blood assessed as formation phosphate metabolite at 2 mg/kg, po after 24 hrs; assay type: ADME, organism-based; details: in vivo
Mus musculus [11] = species on record: Mus musculus; experiment: Pulmonary toxicity in mouse assessed as increase in BAL protein levels at 5 times ED50; assay type: organism-based; details: in vivo
Rattus norvegicus [12] = experiment: Immunosuppressive activity in po dosed Lewis rat assessed as reduction in blood lymphocytes after 24 hrs; assay type: functional; summary of the method: as §1
Mus musculus [13] = species on record: Mus musculus; experiment: Pulmonary toxicity in mouse assessed as increase in BAL protein levels at 15 times ED50; assay type: organism-based; details: in vivo
[14] = biological target: Sphingosine 1-phosphate receptor 1 (Homo sapiens, UniProt P21453); experiment: Agonist activity at human S1P1 receptor expressed in CHO cell membranes after 45 mins by [35S]GTPgammaS binding assay; assay type: functional
Sphingosine 1-phosphate receptor 1, sequence (P21453 whole entry): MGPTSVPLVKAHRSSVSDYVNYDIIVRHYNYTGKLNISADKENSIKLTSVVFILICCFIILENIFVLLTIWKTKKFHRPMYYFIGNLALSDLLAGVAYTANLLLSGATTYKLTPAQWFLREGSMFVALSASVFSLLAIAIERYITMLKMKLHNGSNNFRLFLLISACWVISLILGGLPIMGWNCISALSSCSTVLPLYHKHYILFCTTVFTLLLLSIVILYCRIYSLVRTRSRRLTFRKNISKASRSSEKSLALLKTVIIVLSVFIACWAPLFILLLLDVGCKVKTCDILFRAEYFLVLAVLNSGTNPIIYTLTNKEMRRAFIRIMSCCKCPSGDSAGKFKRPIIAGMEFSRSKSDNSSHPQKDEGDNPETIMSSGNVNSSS
Summary of the method: (§2)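 Membranes from S1P1/CHO or EDG3-Ga15-bla HEK293T cells (final protein 3 µg/well) incubated with compound (11-point, 3-fold dilution) and [35S]GTP 0.2 nM final in 20 mM HEPES pH 7.5, 10 mM MgCl2, 150 mM NaCl, 1 mM EGTA, 1 mM DTT, 10 µM GDP, 0.1% fatty acid free BSA, 10 µg/ml saponin, 45 min at room temperature. Filter capture, scintillation counting; EC50 taken at 50% of each compound's Ymax.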

Mus musculus [15] = species on record: Mus musculus; experiment: Pulmonary toxicity in mouse assessed as increase in BAL protein levels up to 10 times ED50; assay type: organism-based; details: in vivo
Mus musculus [16] = species on record: Mus musculus; experiment: Pulmonary toxicity in mouse assessed as increase in BAL protein levels at 60 times ED50; assay type: organism-based; details: in vivo
Mus musculus [17] = species on record: Mus musculus; experiment: Pulmonary toxicity in mouse assessed as increase in BAL protein levels at 30 times ED50; assay type: organism-based; details: in vivo
Mus musculus [18] = species on record: Mus musculus; experiment: Pulmonary toxicity in mouse assessed as increase in BAL protein levels at ED50; assay type: organism-based; details: in vivo
[19] = biological target: Sphingosine 1-phosphate receptor 3 (Homo sapiens, UniProt Q99500); experiment: Agonist activity at human EDG3-Ga15-bla expressed in HEK293T cells after 45 mins by [35S]GTPgammaS binding assay; assay type: functional, cell-based; summary of the method: as §2
Sphingosine 1-phosphate receptor 3, sequence (Q99500 whole entry): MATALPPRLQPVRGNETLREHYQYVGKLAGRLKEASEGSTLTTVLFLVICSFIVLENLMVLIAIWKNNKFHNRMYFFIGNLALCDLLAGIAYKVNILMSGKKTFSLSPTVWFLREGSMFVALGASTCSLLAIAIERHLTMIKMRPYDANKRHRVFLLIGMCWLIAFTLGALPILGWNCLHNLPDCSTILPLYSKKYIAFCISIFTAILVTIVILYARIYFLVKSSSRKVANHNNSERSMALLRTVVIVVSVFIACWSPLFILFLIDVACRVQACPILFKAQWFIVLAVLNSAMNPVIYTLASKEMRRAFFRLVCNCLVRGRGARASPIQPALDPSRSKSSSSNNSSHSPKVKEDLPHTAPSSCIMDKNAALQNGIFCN

Cardiac muscle cell [20] = experiment: Toxicity in human inducible pluripotent stem cell derived cardiomyocytes assessed as reduction in beating rate at 10 nM after 20 mins by multi-electrode array electrophysiology study; assay type: cell-based; set-up: scale not given: the % may be the effect or the level left; details: 0.01 µM
Summary of the method: (§3)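 hiPSC cardiomyocytes were grown 7 days at 7% CO2 on gelatin, then co-cultured with 10% cardiac fibroblasts for 7 days on laminin-coated 9-well MEA plates until they formed a beating monolayer. After 20-60 min equilibration at 37 °C, compound was added in maintenance medium (DMSO or NaOH vehicle below 0.1% or 30 µM). Field potentials were recorded at 10 kHz from 28 electrodes/well for at least 2 h. Reported as mean change in beating rate versus control, mean ± SD of ≥3 experiments.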

Cardiac muscle cell [21] = experiment: Toxicity in human inducible pluripotent stem cell derived cardiomyocytes assessed as reduction in beating rate at 1 nM after 20 mins by multi-electrode array electrophysiology study; assay type: cell-based; set-up: scale not given: the % may be the effect or the level left; details: 0.001 µM; summary of the method: as §3

Row | Drug metabolism [2] | concentration [3] | concentration [4] | Drug metabolism [6] | concentration [7] | half-life [8] | Drug metabolism [10] | Emax [14] | SMILES | Activity (Rattus norvegicus [1]) | Activity (Rattus norvegicus [5]) | Activity (Rattus norvegicus [9]) | other results
1 | < 5 nM | 31 nM | 17 nM | 62 nM | 72 nM | 25 h | < 5 nM | – | CCCCCCOc1nc2c(s1)-c1ccc([C@H]3CC[C@](N)(CO)C3)cc1CC2 | 82% | 66% | 82% | –
2 | 50 nM | 66 nM | < 10 nM | 140 nM | 110 nM | 35 h | 160 nM | – | CCCCCCc1nc2c(s1)-c1ccc([C@H]3CC[C@](N)(CO)C3)cc1CC2 | 82% | 59% | 74% | –
3 | < 1 nM | 1.4 nM | < 1 nM | 15 nM | 9.1 nM | < 5 h | 2.3 nM | – | CCCCSc1nc2c(s1)-c1ccc([C@H]3CC[C@](N)(CO)C3)cc1CC2 | 48% | 82% | 16% | Activity (Mus musculus [11]): Toxic; ED50 (Rattus norvegicus [12]): 2 mg/kg; Activity (Mus musculus [13]): Toxic
4 | – | – | – | – | – | – | – | 98% | CCCCCCCc1nc2c(s1)-c1ccc([C@H]3CC[C@](N)(COP(=O)(O)O)C3)cc1CC2 | – | – | – | –
5 | 150 nM | 110 nM | 43 nM | 63 nM | 66 nM | > 50 h | 300 nM | – | CCCCCCCc1nc2c(s1)-c1ccc([C@H]3CC[C@](N)(CO)C3)cc1CC2 | 77% | 40% | 80% | –
6 | – | 37 nM | – | 12 nM | 48 nM | 6 h | 19 nM | – | Cc1ccc(-c2nc3c(s2)-c2ccc([C@H]4CC[C@](N)(CO)C4)cc2CC3)cc1 | 2.1% | 9.3% | – | –
7 | < 5 nM | 8 nM | < 5 nM | 10 nM | 15 nM | 6 h | 8.1 nM | – | CCCCSc1nc2ccc3cc([C@H]4CC[C@](N)(CO)C4)ccc3c2s1 | 75% | 69% | 59% | –
8 | 16 nM | 55 nM | 25 nM | 91 nM | 100 nM | 20 h | 56 nM | – | CCCCCc1nc2c(s1)-c1ccc([C@H]3CC[C@](N)(CO)C3)cc1CC2 | 83% | 33% | 56% | Activity (Mus musculus [15]): Non-Toxic; ED50 (Rattus norvegicus [12]): 0.5 mg/kg; Activity (Mus musculus [16]): Toxic; Activity (Mus musculus [17]): Non-Toxic
9 | – | 18 nM | 4.1 nM | – | 110 nM | 9 h | – | – | CCCCN(C)c1nc2c(s1)-c1ccc([C@H]3CC[C@](N)(CO)C3)cc1CC2 | 27% | 30% | 4.4% | –
10 | – | < 19 nM | – | 79 nM | 110 nM | < 2 h | < 10 nM | – | CCCc1nc2c(s1)-c1ccc([C@H]3CC[C@](N)(CO)C3)cc1CC2 | 0% | 41% | – | –
11 | – | – | – | 570 nM | 33 nM | – | 190 nM | – | CCCCNc1nc2c(s1)-c1ccc([C@H]3CC[C@](N)(CO)C3)cc1CC2 | 0% | 37% | – | –
12 | 160 nM | 78 nM | 41 nM | 260 nM | 81 nM | 41 h | 250 nM | – | CCCCCCOc1nc2ccc3cc([C@H]4CC[C@](N)(CO)C4)ccc3c2s1 | 83% | 73% | 86% | –
13 | < 5 nM | 16 nM | < 5 nM | 43 nM | 87 nM | 5 h | 10 nM | – | CCCCCSc1nc2c(s1)-c1ccc([C@H]3CC[C@](N)(CO)C3)cc1CC2 | 76% | 72% | 44% | –
14 | – | – | – | – | – | – | – | 49% | CCCCNc1nc2c(s1)-c1ccc([C@H]3CC[C@](N)(COP(=O)(O)O)C3)cc1CC2 | – | – | – | EC50 [14]: 0.13 µM
15 | – | 17 nM | 8.3 nM | – | 31 nM | 35 h | – | – | CCCCCOc1nc2ccc3cc([C@H]4CC[C@](N)(CO)C4)ccc3c2s1 | 80% | 80% | 68% | –
16 | 4 nM | 7 nM | < 5 nM | 34 nM | 35 nM | 5 h | 20 nM | – | CCCCOc1nc2c(s1)-c1ccc([C@H]3CC[C@](N)(CO)C3)cc1CC2 | 68% | 74% | 26% | Activity (Mus musculus [18]): Toxic; ED50 (Rattus norvegicus [12]): 1 mg/kg
17 | – | – | – | – | – | – | – | 100% | CCCCCCOc1nc2c(s1)-c1ccc([C@H]3CC[C@](N)(COP(=O)(O)O)C3)cc1CC2 | – | – | – | –
18 | < 5 nM | 29 nM | 12 nM | 71 nM | 81 nM | 21 h | 26 nM | – | CCCCCOc1nc2c(s1)-c1ccc([C@H]3CC[C@](N)(CO)C3)cc1CC2 | 80% | 67% | 59% | –
19 | < 5 nM | 21 nM | 12 nM | 5.1 nM | 28 nM | 14 h | < 5 nM | – | CCCCOc1nc2ccc3cc([C@H]4CC[C@](N)(CO)C4)ccc3c2s1 | 77% | 65% | 59% | –
20 | – | – | – | – | – | – | – | 110% | CCCCOCCOc1nc2c(s1)-c1ccc([C@H]3CC[C@](N)(COP(=O)(O)O)C3)cc1CC2 | – | – | – | EC50 [19]: 0.19 µM; EC50 [14]: 0.001 µM
21 | – | – | – | – | – | – | – | 58% | CCCCSc1nc2c(s1)-c1ccc([C@H]3CC[C@](N)(COP(=O)(O)O)C3)cc1CC2 | – | – | – | Activity (Cardiac muscle cell [20]): Toxic; Activity (Cardiac muscle cell [21]): Toxic
22 | < 5 nM | 9.4 nM | < 5 nM | 97 nM | 77 nM | < 4 h | 8.2 nM | – | CCCCc1nc2c(s1)-c1ccc([C@H]3CC[C@](N)(CO)C3)cc1CC2 | 48% | 66% | 12% | –
23 | – | – | – | – | – | – | – | 58% | CCCCOc1nc2c(s1)-c1ccc([C@H]3CC[C@](N)(COP(=O)(O)O)C3)cc1CC2 | – | – | – | Activity (Cardiac muscle cell [20]): 36%; Activity (Cardiac muscle cell [21]): 16%
24 | – | – | – | – | – | – | – | 79% | CCCc1nc2c(s1)-c1ccc([C@H]3CC[C@](N)(COP(=O)(O)O)C3)cc1CC2 | – | – | – | –
25 | < 5 nM | 68 nM | < 5 nM | 39 nM | 97 nM | 4 h | < 5 nM | – | COc1cccc(-c2nc3c(s2)-c2ccc([C@H]4CC[C@](N)(CO)C4)cc2CC3)c1 | 63% | 31% | 30% | –
26 | – | – | – | – | – | – | – | 79% | CCCCCc1nc2c(s1)-c1ccc([C@H]3CC[C@](N)(COP(=O)(O)O)C3)cc1CC2 | – | – | – | Activity (Cardiac muscle cell [20]): Toxic; EC50 [19]: > 3 µM; EC50 [14]: 0.021 µM; Activity (Cardiac muscle cell [21]): Toxic
